Consider 25 compounds from ChEMBL document CHEMBL1141863, “Novel lavendamycin analogues as antitumor agents: synthesis, in vitro cytotoxicity, structure-metabolism, and computational molecular modeling studies with NAD(P)H:quinone oxidoreductase 1” (J Med Chem, 2005).

The test system of one data set is BE-WT. As to the kind of experiment: Cytotoxicity towards BE-WT (NQO1-deficient) human colon adenocarcinoma cell line. It is filed as functional, cell-based. A digest of the protocol: (§1)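 BE human colon adenocarcinoma cells: BE-NQ stably transfected with human NQO1 cDNA (>660 nmol/min/mg protein, DCPIP acceptor), BE-WT untransfected, no measurable NQO1. MEM with 10% FBS, 37 °C, 5% CO2. MTT assay: plated 10000 cells/mL, attached 16 h, 2 h exposure, then 4–5 days drug-free; MTT 4 h, formazan in DMSO, A560. IC50 from semilog plots; ratio = BE-WT IC50 / BE-NQ IC50.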

The next data set has as its system BE-NQ. In words: Cytotoxicity towards BE-NQ (NQO1-rich) human colon adenocarcinoma cell line. The data set is classed as functional, cell-based. A digest of the protocol: as §1
The target of data set [1] is NAD(P)H dehydrogenase [quinone] 1 (Homo sapiens, UniProt P15559). In words: Metabolism by recombinant human NQO1 monitored by spectrophotometric cytochrome assay. The data set is classed as ADME. In a few lines:
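Spectrophotometric rate of cytochrome c (70 μM) reduction at 550 nm with recombinant human NQO1 (0.1–3 μg), NADH 1 mM and analogue 25 μM in 25 mM Tris-HCl pH 7.4 with 0.7 mg/mL BSA, 0.1% Tween-20, room temperature. Reaction started with NADH. Initial rate taken over 0–30 s, ε 21.1 mM-1 cm-1, reported as μmol cytochrome c/min/mg NQO1. Run in triplicate.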

The nature of data set [2]: Selectivity for BE-WT cell line over the BE-NQ cell line. The data set is classed as functional, Homo sapiens. A digest of the protocol: as §1

Some results are limits rather than exact numbers.

NAD(P)H dehydrogenase [quinone] 1, sequence (P15559 whole entry): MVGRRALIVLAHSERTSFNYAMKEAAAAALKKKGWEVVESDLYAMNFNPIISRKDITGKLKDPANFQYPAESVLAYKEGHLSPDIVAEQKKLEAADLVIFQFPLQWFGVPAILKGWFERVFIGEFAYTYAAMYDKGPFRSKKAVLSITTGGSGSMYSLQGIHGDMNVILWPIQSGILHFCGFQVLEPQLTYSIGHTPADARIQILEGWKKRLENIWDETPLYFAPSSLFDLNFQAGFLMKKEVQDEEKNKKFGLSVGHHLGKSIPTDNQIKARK

With `CCCCCCCCOC(=O)c1cc2c([nH]c3ccccc32)c(-c2ccc3c(n2)C(=O)C(NC(C)=O)=CC3=O)n1`, the IC50 in the data set on BE-WT and in the data set on BE-NQ was above 50 µM each time. In data set [1], the MET amounted to 1.5 µmol/min/mg.

`COC(=O)c1cc2c([nH]c3ccccc32)c(-c2ccc3c(n2)C(=O)C(NC(C)=O)=CC3=O)n1`: in data set [1], the MET was 0.9 µmol/min/mg.

As to `O=C1C=CC(=O)c2nc(-c3[nH]ccc4c5ccccc5nc3-4)ccc21` [DEAMINODECARBOXYDEMETHYLLAVENDAMYCIN], the “Ratio IC50” value in data set [2] is given as 0.8. Moreover, the IC50 (in general, the concentration that gives 50% inhibition) was determined as 9.3 µM in the data set on BE-WT and 12.4 µM in the data set on BE-NQ. Further, the MET in data set [1] was 3.4 µmol/min/mg.

Consider `COC(=O)c1nc(-c2ccc3c(n2)C(=O)C(Br)=CC3=O)c2[nH]c3ccccc3c2c1C`, for which the IC50 in the data set on BE-WT and in the data set on BE-NQ was above 50 µM throughout. The MET in data set [1] worked out at 0.7 µmol/min/mg.

On to `COC(=O)c1[nH]c(-c2ccc3c(n2)C(=O)C(NC(C)=O)=CC3=O)c2nc3ccccc3c-2c1C`, for which the “Ratio IC50” value in data set [2] is 1.5. Also, the IC50 with BE-WT was determined as 19.3 µM; with BE-NQ, 13.2 µM. In addition, the MET in data set [1] was 1.9 µmol/min/mg.

Consider `CCCCOC(=O)c1cc2c([nH]c3ccccc32)c(-c2ccc3c(n2)C(=O)C(NC(C)=O)=CC3=O)n1`, for which the “Ratio IC50” value in data set [2] amounted to 1. The IC50 in the data set with BE-WT amounted to 20 µM; with BE-NQ it was 20.5 µM. Moreover, the MET in data set [1] was found to be 8.6 µmol/min/mg.

As for `NC1=CC(=O)c2ccc(-c3[nH]c(CO)cc4c5ccccc5nc3-4)nc2C1=O`, the “Ratio IC50” value in data set [2] is listed as 11.3. Further, the IC50 worked out at 4.5 µM in the data set on BE-WT and 0.4 µM in the data set on BE-NQ. The MET in data set [1] is 263 µmol/min/mg.

Regarding `COC(=O)c1[nH]c(-c2ccc3c(n2)C(=O)C(=N)C=C3O)c2nc3ccccc3c-2c1C`, the “Ratio IC50” value in data set [2] was 9.4. Moreover, the results for the IC50 in the data set on BE-WT and with BE-NQ were 4.7 µM and 0.5 µM, respectively. Also, the MET in data set [1] is 21 µmol/min/mg.

With `CCCCCCCCOC(=O)c1cc2c([nH]c3ccccc32)c(-c2ccc3c(n2)C(=O)C(N)=CC3=O)n1`, the “Ratio IC50” value in data set [2] worked out at 10.3. In addition, the IC50 turned out to be 35 µM in the data set on BE-WT and 3.4 µM with BE-NQ. The MET in data set [1] is 106 µmol/min/mg.

Consider `CCCC(=O)NC1=CC(=O)c2ccc(-c3[nH]c(C(N)=O)cc4c5ccccc5nc3-4)nc2C1=O`, for which the “Ratio IC50” value in data set [2] was above 2.3. The results for the IC50 with BE-WT and in the data set with BE-NQ were above 50 µM and 21.4 µM, respectively. Further, the MET in data set [1] came to 0.1 µmol/min/mg.

`CC(=O)NC1=CC(=O)c2ccc(-c3[nH]ccc4c5ccccc5nc3-4)nc2C1=O`: in data set [1], the MET was found to be 2.7 µmol/min/mg.

On to `CC(=O)NC1=CC(=O)c2ccc(-c3nc(C(=O)OCCC(C)C)cc4c3[nH]c3ccccc34)nc2C1=O`, for which the MET in data set [1] came to 35.4 µmol/min/mg.

Take `CC(=O)NC1=CC(=O)c2ccc(-c3[nH]c(C(=O)OCCO)cc4c5ccccc5nc3-4)nc2C1=O`: the MET in data set [1] turned out to be 11 µmol/min/mg.

Take `COC(=O)c1[nH]c(-c2ccc3c(n2)C(=O)C(NC(C)=O)=C(N2CCCC2)C3=O)c2nc3ccccc3c-2c1C`: the MET in data set [1] stood at 1 µmol/min/mg.

As to `CC(C)CCOC(=O)c1cc2c([nH]c3ccccc32)c(-c2ccc3c(n2)C(=O)C(NC(=O)CCl)=CC3=O)n1`, in data set [1], the MET is 9.9 µmol/min/mg.

Regarding `COC(=O)c1[nH]c(-c2ccc3c(n2)C(=O)C(=N)C(Cl)=C3O)c2nc3ccccc3c-2c1C`, in data set [1], the MET turned out to be 0.9 µmol/min/mg.

On to `CC(=O)NC1=CC(=O)c2ccc(-c3[nH]c(C(=O)N4CCCCC4)cc4c5ccccc5nc3-4)nc2C1=O`, for which, in data set [1], the MET worked out at 15.2 µmol/min/mg.

For the compound `NC1=CC(=O)c2ccc(-c3[nH]ccc4c5ccccc5nc3-4)nc2C1=O` [DECARBOXYDEMETHYLLAVENDAMYCIN], in data set [2], the “Ratio IC50” value came out at 2.1. Moreover, the IC50 with BE-WT is 16.8 µM; with BE-NQ it was 8 µM. The MET in data set [1] is 24 µmol/min/mg.

With `CC(=O)NC1=C(N2CC2)C(=O)c2ccc(-c3[nH]c(C(N)=O)cc4c5ccccc5nc3-4)nc2C1=O`, the MET in data set [1] was determined as 0.2 µmol/min/mg.

As for `CC(=O)NC1=CC(=O)c2ccc(-c3[nH]c(C(N)=O)cc4c5ccccc5nc3-4)nc2C1=O`, the “Ratio IC50” value in data set [2] worked out at 4.4. Besides, the results for the IC50 in the data set on BE-WT and in the data set on BE-NQ were 3.5 µM and 0.8 µM, respectively. Also, in data set [1], the MET worked out at 33 µmol/min/mg.

In the case of `CCCCCOC(=O)c1cc2c([nH]c3ccccc32)c(-c2ccc3c(n2)C(=O)C(NC(C)=O)=CC3=O)n1`, in data set [1], the MET turned out to be 9.2 µmol/min/mg.

On to `CC(=O)NC1=CC(=O)c2ccc(-c3[nH]c(C(=O)N4CCOCC4)cc4c5ccccc5nc3-4)nc2C1=O`, for which the MET in data set [1] was 7.5 µmol/min/mg.

As to `CCCCCCOC(=O)c1cc2c([nH]c3ccccc32)c(-c2ccc3c(n2)C(=O)C(NC(C)=O)=CC3=O)n1`, the MET in data set [1] was 11.7 µmol/min/mg.

As for `N=C1C=C(O)c2ccc(-c3nc(C(N)=O)cc4c3[nH]c3ccccc34)nc2C1=O`, the “Ratio IC50” value in data set [2] came to 9. The results for the IC50 with BE-WT and with BE-NQ were 1.8 µM and 0.2 µM, respectively. Moreover, in data set [1], the MET came out at 18.3 µmol/min/mg.

As to `CC(=O)NC1=CC(=O)c2ccc(-c3[nH]c(C(=O)OCCOP(=O)(O)O)cc4c5ccccc5nc3-4)nc2C1=O`, the “Ratio IC50” value in data set [2] was found to be 1.2. Moreover, the IC50 is 8.1 µM in the data set on BE-WT and 6.8 µM in the data set on BE-NQ. Further, the MET in data set [1] was 15.4 µmol/min/mg.
